Published values gathered from unrelated publications.
Lines come from different studies, so protocols differ.
Effect on: cell growth or viability

| Structure (SMILES) | cell line | method | time | IC50 |
| --- | --- | --- | --- | --- |
| O=P1(C2CCCCC2)CCCCC1 | HaCaT | MTT | 72 h | > 100 µM |
| CC1=CC(=O)C(C(C)C)=CC1=O | SNB-19 | SRB | 48 h | 56.9 µM |
| COc1ccccc1Cn1nc(-c2ccc(CO)o2)c2ccccc21 | HuCCT-1 | ATP luminescence | – | > 46 µM |
| O=C1CS/C(=N\c2ccc(F)cc2O)N1c1nnc(-c2ccc(C(F)(F)F)cc2/N=C2\SCC(=O)N2c2ccc(F)cc2O)s1 | WI-38 | MTT | – | 20.5 µM |
| O=c1[nH]cc(F)c(=O)[nH]1 | WI-38 | MTT | 72 h | 42.2 µM |
| O=C(Nc1ccc(-c2ccc3ncn(Cc4ccccc4)c(=O)c3c2)cn1)C1CCCC1 | HCC827 | CCK-8 | 72 h | > 10 µM |
| CC1(P2(=O)CCCCC2)C=CCC=C1 | HaCaT | MTT | 72 h | > 100 µM |
| O=C1CS/C(=N\c2cc(C(F)(F)F)ccc2-c2nnc(N3C(=O)CS/C3=N\c3ccc(Cl)cc3)s2)N1c1ccc(Cl)cc1 | WI-38 | MTT | – | 49.2 µM |
| CC(C)=CCc1ncc(/C=C2\NC(=O)[C@H](C(C)C)NC2=O)[nH]1 | ASPC1 | SRB | – | > 15 µM |
| NCc1ccc(-c2nn(Cc3ccccc3)c3ccccc23)o1 | HuCCT-1 | ATP luminescence | – | > 46 µM |
| CCCCC(=O)Nc1ccc(-c2ccc3ncn(CCC)c(=O)c3c2)c(C)n1 | HCC827 | CCK-8 | 72 h | 1.68 µM |
| CC(C)[C@@H]1NC(=O)[C@H](Cc2c[nH]cn2)NC1=O | ASPC1 | SRB | – | > 15 µM |
| OCc1ccc(-c2nn(Cc3cccnc3)c3cccnc23)o1 | HuCCT-1 | ATP luminescence | – | > 46 µM |
| CCCn1cnc2ccc(-c3ccc(NC(=O)CNC(C)C)nc3)cc2c1=O | HCC827 | CCK-8 | 72 h | > 10 µM |
| O=C1CS/C(=N\c2cc(C(F)(F)F)ccc2-c2nnc(N3C(=O)CS/C3=N\c3cc(O)cc(Br)c3)s2)N1c1cc(O)cc(Br)c1 | WI-38 | MTT | – | 71.1 µM |
| OCc1ccc(-c2nn(Cc3ccncc3)c3cccnc23)o1 | HuCCT-1 | ATP luminescence | – | > 46 µM |
| O=C1CS/C(=N\c2cc(C(F)(F)F)ccc2-c2nnc(N3C(=O)CS/C3=N\c3ccc(F)cc3)s2)N1c1ccc(F)cc1 | WI-38 | MTT | – | 19.2 µM |
| CCCCn1cnc2ccc(-c3ccc(NC(=O)NCC)nc3)cc2c1=O | HCC827 | CCK-8 | 72 h | > 10 µM |

| Structure (SMILES) | cell line | method | time | IC50 |
| --- | --- | --- | --- | --- |
| O=c1[nH]cc(F)c(=O)[nH]1 | HaCaT | SRB | – | 0.05 µg/mL |
| Cc1ccc(S(=O)(=O)[O-])cc1.Nc1c([I+]c2ccccc2)c(=O)oc2ccccc12 | HaCaT | MTT | 48 h | 35 µg/mL |
| CCCCCC(=O)Nc1ccc(-c2ccc3ncn(CCC)c(=O)c3c2)cn1 | HCC827 | CCK-8 | 72 h | 0.16 µM |
| COc1cccc(N=C2SCC(=O)N2c2nnc(-c3ccc(C(F)(F)F)cc3N=C3SCC(=O)N3c3cccc(OC)c3)s2)c1 | WI-38 | MTT | – | 82.1 µM |
| NCc1ccc(-c2nn(Cc3ccncc3)c3ccccc23)o1 | HuCCT-1 | ATP luminescence | – | > 46 µM |
| O=C1CS/C(=N\c2cc(C(F)(F)F)ccc2-c2nnc(N3C(=O)CS/C3=N\c3ccc(-c4ccccc4)cc3)s2)N1c1ccc(-c2ccccc2)cc1 | WI-38 | MTT | – | 94.7 µM |
| CCCCn1cnc2ccc(-c3ccc(NC(=O)Nc4ccccc4)nc3)cc2c1=O | HCC827 | CCK-8 | 72 h | 0.98 µM |
| OCc1ccc(-c2nn(Cc3ccccn3)c3ccccc23)o1 | HuCCT-1 | ATP luminescence | – | > 46 µM |
| COc1cccc2c1C(=O)c1c(O)c3c(c(O)c1C2=O)C[C@@](O)(C(=O)CO)C[C@@H]3O[C@H]1C[C@H](N)[C@H](O)[C@H](C)O1 | HuCCT-1 | – | 96 h | 0.0249 µM |
| O=P1(c2ccccc2)CCCCC1 | HaCaT | MTT | 72 h | > 100 µM |
| CC(C)C(=O)Nc1ccc([N+](=O)[O-])c(C(F)(F)F)c1 | HaCaT | MTS | 48 h | > 100 µM |
| Cc1nc(Nc2ncc(C(=O)Nc3c(C)cccc3Cl)s2)cc(N2CC[C@H](O)C2)n1 | KARPAS-299 | ATP luminescence | 72 h | > 10 µM |
| Cc1ccc(NC(=O)Nc2ccc(-c3ccc4ncn(Cc5ccccc5)c(=O)c4c3)cn2)cc1 | HCC827 | CCK-8 | 72 h | > 10 µM |
| OCc1ccc(-c2nn(Cc3ccccn3)c3cccnc23)o1 | HuCCT-1 | ATP luminescence | – | > 46 µM |
| CCCCn1cnc2ccc(-c3ccc(NC(=O)Nc4ccc(C)cc4)nc3)cc2c1=O | HCC827 | CCK-8 | 72 h | 9.15 µM |
| OCc1ccc(-c2nn(Cc3cccnc3)c3ccccc23)o1 | HuCCT-1 | ATP luminescence | – | > 46 µM |
| O=C1CSC(=Nc2cc([N+](=O)[O-])ccc2[N+](=O)[O-])N1c1nnc(-c2ccc(C(F)(F)F)cc2N=C2SCC(=O)N2c2cc([N+](=O)[O-])ccc2[N+](=O)[O-])s1 | WI-38 | MTT | – | 89.2 µM |
